# RAM network inh: blocks the yeast RAM network; S. cerevisiae dse1pr::URA3 reporter, 5-FOA growth OD615, 2 d; analog-sensitive cbk1-as2 kinase mutant strain; inhibition, % at 50 µM; hit rate 1.8% among 190,000;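 active means inhibition above a set limit, 3 SD over mean compound inhibition, cut at about 8.4% in these data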;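 further: 0% = DMSO-only wells with no growth and 100% = 10 µM 1-NA-PP1 full growth; inhibition rescues growth on 5-FOA so higher OD means more RAM inhibition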
# ABCB1 block: inhibitors of human ABCB1 transporter, ABCG2 counter-screen | P08183 | CCRF-Adr cells, JC-1 efflux, flow cytometry | inhibition, % at 6.6 µM | hit rate 0.067% among 190,000 | AID 1326; in the data active means inhibition above about 40%;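 further: 0% = vehicle and 100% = reference inhibitor; higher value means more JC-1 retained so stronger ABCB1 efflux block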
# WT yeast gro inh: growth inhibition of WT yeast, mitochondrial fusion screen; hit rate 2.1% among 190,000; inhibition, % at 10 µM; mitochondrial fusion phenotypic screen, WT strain; in the data active means inhibition above about 58%; tested in S. cerevisiae
# ABCG2 inh: blocks JC-1 efflux by human ABCG2 transporter; AID 1325; inhibition, % at 6.6 µM; Q9UNQ0; IgMXP3 cells, flow cytometry; hit rate 0.1% among 190,000;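 active means inhibition above 80%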;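 further: 0% = DMSO and 100% = nicardipine control wells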
#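 Read-out basis: Efflux inhibition in percent versus controls | Test system: ABCG2 IgMXP3 and barcoded ABCB1 CCRF-Adr cell mix | Quantity: 3 million cells/mL in well | Schedule: 10 min at 25 °C | Control set: Nicardipine as high control, DMSO as low control | Reagent: JC-1 as fluorescent efflux pump substrate | Signal: Flow cytometry of retained JC-1 fluorescence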
# L major viab: inhibitors of Leishmania major promastigote growth; inhibition, % at 10 µM; AID 1063; hit rate 9% among 200,000; Leishmania major promastigotes, resazurin fluorescence viability; in the data active means inhibition above about 50%;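 further: promastigotes grown with compound for 44 hours at 28 °C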
# * hit, by the source's call; . = no result given. Shown are actives, neighbours in structure and some others; about 12% of the full set was active somewhere.
SMILES,RAM network inh,ABCB1 block,WT yeast gro inh,ABCG2 inh,L major viab
COc1ccc([N+](=O)[O-])cc1NC(=O)C(C)N(C)Cc1ccc(Br)cc1 (stereo not drawn),2.3,17.3,19.0,68.0,56.6*
CC(=O)Nc1ccc(-n2nnnc2SCC(=O)NCc2cccs2)cc1,0.0,-0.4,3.8,-1.2,4.7
Cc1ccc(C)c(NC(=O)CS(=O)(=O)c2cccc3nsnc23)c1,0.2,-0.1,-15.0,1.2,-2.1
CC12CCC(C(=O)N3CCCc4ccccc43)(OC1=O)C2(C)C (stereo not drawn),0.5,0.9,-9.4,6.4,3.8
COc1ccc(CCNC(=O)CCCN2C(=O)c3ccccc3C2=O)cc1,1.6,1.2,-5.1,17.9,-6.1
COc1ccc(CCN2C(=O)CC(NNC(=O)c3ccc(F)cc3)C2=O)cc1OC (stereo not drawn),-1.0,0.1,-3.6,2.4,3.1
Cc1ccc(S(=O)(=O)N2CC(O)CC2C(=O)OCC(=O)c2ccccc2Cl)cc1C (stereo not drawn),1.3,0.5,-4.9,0.2,43.0
O=C(NCc1nc2ccccc2[nH]1)C1=C[C@@H](c2csc3ccccc23)C[C@@H](OCc2ccc(CO)cc2)O1,4.3,5.3,8.6,5.0,95.5*
CCNc1ccc(S(=O)(=O)N(C)C)cc1NCC(=O)Nc1ccccc1F,2.3,0.1,5.4,2.4,25.6
Cc1cccc(C2(c3cccc(C)c3)CC2C(=O)Nc2ccc([N+](=O)[O-])cc2O)c1 (stereo not drawn),5.3,-0.2,92.4*,-0.5,99.5*
CCOc1ccc(OCCNC2CCCC2)cc1,0.0,-0.1,8.2,0.0,83.8*
Cc1ccc(C(=O)NC(=S)N2CCN(C(=O)OC(C)(C)C)CC2)cc1Br,4.3,0.8,1.8,0.8,-9.3
COc1ccc(-c2cc(C(F)F)n3ncc(C(=O)Nc4cccc(S(=O)(=O)N5CCOCC5)c4)c3n2)cc1,6.7,0.3,-2.3,-0.9,65.2*
CCCn1c(NCc2cc(C)ccc2O)nc2ccccc21,1.9,1.4,1.8,7.8,77.0*
Cc1nn2c(Nc3ccc(F)cc3)c3c(nc2c1-c1ccccc1)CCC3,5.0,0.1,12.6,4.1,-4.4
O=c1c2cnn(-c3ccccc3)c2ncn1Cc1ccco1,0.8,0.2,2.9,7.1,-4.7
CC(Oc1ccc2ccc(=O)oc2c1)C(=O)c1ccccc1 (stereo not drawn),-0.4,0.7,-18.2,3.0,68.9*
COC(=O)c1sc2nc(C)cc(C)c2c1N,0.9,0.6,4.5,17.0,7.5
O=C1CC(Sc2nnnn2-c2ccccc2)C(=O)N1c1cccc(Cl)c1 (stereo not drawn),1.8,0.7,69.6,1.6,71.3*
COc1ccc(C(=O)/C=C/c2cccs2)c(OC(=O)N2CCOCC2)c1,0.2,0.1,-2.7,-1.7,41.3
Cn1cc(C(=O)c2cccc(Cl)c2)cc1/C=N\O,1.5,1.0,-1.8,6.3,15.2
COc1ccccc1C(=O)C1CCCN(Cc2ccc(Oc3ncccn3)cc2)C1 (stereo not drawn),0.1,1.0,-1.5,1.0,-1.5
O=C1COc2ccc(S(=O)(=O)Nc3ccc4c(c3)OCO4)cc2N1,-0.8,0.8,13.8,1.3,-2.8
CNC(=O)c1sc(N2N=C3/C(=C/c4ccccc4)CCCC3C2c2ccccc2)nc1C (stereo not drawn),9.9*,0.1,-1.1,0.0,44.4
CCOc1cc(/C=C2/COc3ccccc3C2=O)ccc1OCC(=O)N(C)C,2.8,1.3,.,5.4,100.4*
SMILES,RAM network inh,ABCB1 block,WT yeast gro inh,ABCG2 inh,L major viab
CN(C)CCNC(=O)/C(=C/c1ccc(-c2cccc(Cl)c2)o1)NC(=O)c1ccccc1,1.5,0.2,-5.1,12.2,100.4*
CCCCCNC(=O)CCn1c(=O)oc2ccccc21,1.2,1.7,-11.2,40.8,0.2
COc1ccccc1/C=C1/C(=O)N(c2cc(C)cc(C)c2)C(c2cccc([N+](=O)[O-])c2)S1(=O)=O (stereo not drawn),3.8,0.3,-2.0,-2.0,18.9
CC(C)Cn1c(-c2ccco2)csc1=Nc1cccnc1,2.2,0.0,11.2,0.2,58.3*
Cc1cc2nnc(SCC(=O)NCC3CCCO3)n2c2ccccc12 (stereo not drawn),0.1,0.0,-14.9,3.3,7.0
CCOC(=O)C1CCN(c2ncnc3c2nnn3Cc2ccccc2Cl)CC1,8.4*,1.8,42.3,6.8,-2.8
COc1ccc(CCN(C(=O)C(F)(F)F)C(C(=O)NC2CCCC2)c2cccs2)cc1OC (stereo not drawn),0.6,1.0,11.9,2.4,59.4*
COc1ccc2[nH]c3c(NCCN(C(C)C)C(C)C)ncnc3c2c1,0.8,0.1,12.3,0.6,22.8
CCOC(=O)C1CCN(CC(O)COc2ccc(C(C)=O)cc2)CC1 (stereo not drawn),1.4,0.9,15.0,4.2,92.0*
CCOC(=O)Cc1nnc(Nc2cc(C)ccc2C)c2ccccc12,7.8,0.1,-2.7,2.6,19.6
O=[n+]1cc(-c2ccc(Cl)cc2)n([O-])c2c1CCCCC2,2.5,-0.1,1.2,-0.1,-6.7
COc1cccc(C(=O)C2CCCN(Cc3cccn3-c3cccnc3)C2)c1 (stereo not drawn),-0.8,3.4,-1.5,9.7,88.7*
COc1ccc(C)cc1-n1nnnc1SCc1nc2ccccc2s1,5.9,-5.4,25.2,-3.5,82.5*
CCOC(=O)CC1=NN(c2ccccc2)C(=O)/C1=C\c1ccc(N(C)C)cc1,6.1,1.6,35.1,14.9,96.0*
O=C(Nc1cccc(NC(=O)c2sc3ccccc3c2Cl)c1)c1ccco1,4.0,0.3,27.5,-2.4,81.1*
O=C(COc1ccc(/C=N/NC(=O)C(=O)N2CCCCC2)cc1)Nc1ccccc1Cl,0.7,1.0,-14.8,17.7,5.1
Fc1ccc(CSc2nsc(SCc3ccc(F)cc3)n2)cc1,2.0,0.3,31.2,1.3,-8.3
N#Cc1ccc(OCC(=O)N/N=C2/CC(c3ccccc3)Oc3ccccc32)cc1 (stereo not drawn),2.4,0.1,-3.5,2.1,52.6*
Cc1cc(C)nc(SCC(=O)Nc2nonc2N)n1,-0.2,2.5,-1.9,13.2,3.7
Cc1c(C(=O)N/N=C/C(C)C)[nH]c2ccc([N+](=O)[O-])cc12,-0.7,0.2,18.1,5.3,51.0*
O=C(NNc1ccc(C(F)(F)F)cc1[N+](=O)[O-])c1ccc(NS(=O)(=O)c2ccc(F)cc2)cc1,1.9,-1.2,8.1,-9.6,51.8*
C1=C(CCNc2ncnc3c2[nH]c2ccccc23)CCCC1,3.4,0.8,87.5*,5.8,97.8*
CC(=O)N1c2c(cc(Br)cc2S(=O)(=O)NCc2cccnc2)CC1C (stereo not drawn),0.5,0.9,16.6,28.3,-1.5
COc1ccc(-c2nc(-c3cccc(C)c3)nc(N3CCN(C)CC3)c2C#N)cc1,5.0,4.3,45.0,7.0,85.9*
Cc1ccc(S(=O)(=O)N(CC(=O)NCCSCc2ccco2)c2cc(C)ccc2C)cc1,.,.,.,.,99.9*
CCCCn1c(NC(=O)c2ccccc2)nc2ccccc21,2.4,0.7,34.6,3.4,95.6*
CC(=O)Nc1cccc(NC(=O)c2cc(-c3cccnc3)nc3ccc(Cl)cc23)c1,9.3*,0.1,-4.2,1.6,-0.7

# Screening data (PubChem BioAssay)
